Yeast superoxide = lowers age-related superoxide in aged yeast cells; S. cerevisiae aged cells, superoxide DHE fluorescence; active compounds read low; superoxide response (% of plate mean), % at 10 µM; actives 0.18% (n = 330,000); AID 2690;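 active = superoxide response under a set limit, about three screen SD below normal, cut at about 65% in these data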;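 note: yeast aged for seven days with compound at 30 °C before DHE staining; 100% = average MFI of all compound-treated wells on the plate with controls excluded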
Mot1-301 SUMO = SUMOylation pathway inhibition by Mot1-301 growth rescue | S. cerevisiae Mot1-301 growth rescue, ATP luminescence, 38.5C; percent above DMSO median, 100 means doubled | actives 1% (n = 320,000) | AID 2716 | growth rescue, % at 18.8 µM;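 active = every valid replicate shows activation above 250% relative to neutral control wells; inactive = the rest, any valid replicate at or below 250%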;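 note: OY570 slx delta 5 strain wells were the positive control but not used for scaling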
PglD DTNB = inhibitors of Campylobacter jejuni PglD acetyltransferase; purified PglD enzyme, DTNB colorimetric CoA detection; inhibition, % at 12.5 µM; actives 0.098% (n = 360,000); AID 602405; in the data active = inhibition above about 16%, passing the limit was not always enough
Ecoli rRNA inh = inhibits bacterial ribosomal RNA function over humanized ribosomes | E. coli WT GFP vs humanized-ribosome RFP mutants, fluorescence, 24 h; active compounds read low; DMSO median 0, no signal -100 | actives 1.6% (n = 350,000) | GFP signal change (wild-type ribosome), % (test concentration not listed);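 active = significant combined selectivity score with lowered wild-type GFP, culture density cut under 30%, mutant RFP and density less affected; inactive = any of these conditions unmet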
Cneo AK release = causes C. neoformans cell lysis. AID 651654. actives 0.2% (n = 360,000). adenylate kinase release luminescence, 4 h; normalised: neutral wells 0, clomiphene wells 100. lysis activity, % at 15 µM;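 active = mean lysis activity across replicates of at least 80%, whatever share of replicates individually reach that level; inactive = mean lysis activity below 80%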
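Material: C. neoformans cells | Amount: Yeast cell density of 5 × 10^6 cells/mL | Medium: Fresh YPD growth medium | Dosing: Single dose | Times: Static 4 h at 37 °C with compound, 1 h detection | Detection: AK luminescence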
An asterisk follows results filed as active; . = not tested or not shown. An excerpt weighted towards active compounds, which were near 2.2% of everything screened.

SMILES	Yeast superoxide	Mot1-301 SUMO	PglD DTNB	Ecoli rRNA inh	Cneo AK release
CSc1ccccc1OCc1cc(C(=O)N2CCC(c3ccncc3)CC2)no1	90	-7	1	-41*	-7
Cc1cc(Cl)ccc1N=c1ssnc1Cl	108	128	3	.	-2
CO[C@@H]1CN(C)C(=O)c2cc(NC(C)=O)ccc2OC[C@H](C)N(C(=O)C2CCC2)C[C@H]1C	.	.	.	1	.
Cc1ccc(/C=C(\C#N)c2nc3ccccc3[nH]2)s1	95	4	-4	.	-2
CCNC(=O)/C(C#N)=C/c1c(N2CCN(c3ccccc3)CC2)nc2ccccn2c1=O	90	7	-6	3	6
Cc1ccc(S(=O)(=O)N[C@@H]2CC[C@H](CCNC(=O)C3CCCC3)O[C@@H]2CO)cc1	.	.	2	0	86*
N#Cc1cn(CCCOc2ccccc2)c2ccccc12	103	-5	.	.	-1
Cc1noc(C)c1S(=O)(=O)N(C)C[C@H]1OCCCC[C@@H](C)Oc2ccc(NC(=O)CCCCCC(=O)Nc3ccccc3N)cc2C(=O)N([C@@H](C)CO)C[C@@H]1C	.	.	3	-1	97*
CCN(CC(=O)Nc1ccccc1C(=O)Nc1ccccc1)Cc1nc2ccccc2c(=O)[nH]1	103	3	.	7	.
COc1ccccc1-c1ccc2c(c1)O[C@H](CN(C)C(=O)c1cccnc1)[C@H](C)CN([C@H](C)CO)S2(=O)=O	.	.	3	-1	47
COc1cccc(F)c1C(C[N+](=O)[O-])c1c(N)n(C)c(=O)n(C)c1=O (stereo not given)	129	4	-4	-24*	1
C[C@H]1CN([C@@H](C)CO)C(=O)Cc2cc(NC(=O)C3CCCCC3)ccc2O[C@H]1CN(C)C(=O)Nc1cccc2ccccc12	.	.	5	-2	1
COCCN(Cc1cc2cc3c(cc2nc1Cl)OCO3)C(=O)Nc1ccc(F)cc1	113	-4	-4	-27*	0
COc1ccc(CN(C)C[C@H]2Oc3ccc(NC(=O)Nc4ccc(F)cc4)cc3CC(=O)N([C@@H](C)CO)C[C@H]2C)cc1	.	.	1	.	1
CN1C(=O)/C(=C/c2cccc(Cl)c2)Sc2ccc(C(=O)N3CCCC3)cc21	115	70	.	-35*	.
Nc1ccc(N=Nc2ccc(N)cc2)cc1	97	72	.	-25*	.
C[C@H](CO)N1C[C@H](C)[C@@H](CN(C)S(C)(=O)=O)Oc2ccc(NC(=O)Nc3cccc4ccccc34)cc2CC1=O	.	.	-5	.	59
COc1ccc(-n2cc(-c3ccccc3)[n+]3c2CCCCC3)cc1	92	4	.	-30*	.
COc1ccc(S(=O)(=O)Nc2ccc3c(c2)C(=O)N([C@H](C)CO)C[C@@H](C)[C@@H](CN(C)C(=O)Nc2ccccc2)O3)cc1	.	.	3	0	83*
CCC(=O)N1CCC2(CC1)CN(Cc1cc(F)ccc1F)[C@H](CO)c1c2c2ccc(OC)cc2n1C	.	.	.	2	.
Cc1cccc(C)c1Nc1nnc(SC/C(O)=C(\C#N)c2nc3ccccc3[nH]2)s1	92	13	-2	-34*	5
O=C(Nc1cccc(F)c1)C1CCCCC1	93	-1	7	4	9
COc1ccc(OC)c(NC(=O)C2C(C(=O)O)C3(Cl)C(Cl)=C(Cl)C2(Cl)C3(Cl)Cl)c1 (stereo not given)	113	-1	.	-19*	.
CNS(=O)(=O)c1cccc(C(=O)OCC(=O)c2c(N)n(C)c(=O)n(C)c2=O)c1	96	0	.	-2	.
O=C(O)c1cccc(N2C(=O)C=CC2=O)c1	.	.	3	16	1
SMILES	Yeast superoxide	Mot1-301 SUMO	PglD DTNB	Ecoli rRNA inh	Cneo AK release
FC(F)(F)Oc1ccc(NC(=S)Nc2ccccc2N2CCOCC2)cc1	103	70	2	-51*	1
Cc1ccc(NC(=O)CNCc2ccccc2)c(Br)c1	105	-8	.	-28*	.
Fc1ccc(CSc2nnc(-c3ccncc3)o2)cc1	92	-10	7	5	4
CC(C)NC(=O)N(C)C[C@@H]1OCCCC[C@H](C)Oc2ccc(NC(=O)Cc3ccccc3)cc2C(=O)N([C@H](C)CO)C[C@H]1C	.	.	-2	8	101*
C[C@H](CO)N1C[C@H](C)[C@H](CN(C)Cc2ccncc2)Oc2ccc(NC(=O)c3ccncc3)cc2C1=O	.	.	-2	3	48
Cc1c(CCC(=O)NCC(=O)O)c(=O)oc2cc3occ(-c4ccccc4)c3cc12	102	75	.	-20*	1

Screening results as filed in PubChem.
